Assay [1] concerns Rattus norvegicus. The experiment in a line: Ability to lower blood sugar level at the dose of 10 mg/kg in fasted rats, by using glucose tolerance test(GTT). It counts as functional. The method, boiled down: (§1)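 Male albino rats, groups of five or six, fasted 18–24 h. Glucose 1 g/kg given ip; test drug (0.1 to 100 mg/kg) or water (controls) given orally. Tail-vein blood sampled over 0–3 h; glucose (mg/100 mL) measured by Autoanalyser ferricyanide method. Value is percent lowering of blood glucose vs controls at 0.5 h; a lowering of ≥9% is needed for P = 0.05.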

Assay [2] concerns Rattus norvegicus. The experiment in a line: Ability to lower blood sugar level at the dose of 25 mg/kg in fasted rats, by using glucose tolerance test(GTT). The assay is classed as functional. A digest of the protocol: as §1
The test system of assay [3] is Rattus norvegicus. Put plainly: Ability to lower blood sugar level at the dose of 100 mg/kg in fasted rats, by using glucose tolerance test(GTT). It counts as functional. The method, boiled down: as §1
For assay [4], the system named is Rattus norvegicus. The experiment in a line: Ability to lower blood sugar level at the dose of 25 mg/kg in fasted rats, by using glucose tolerance test(GTT); NA=Inactive. The assay is classed as functional, organism-based. Details: dose 25 mg/kg. The method, boiled down: as §1
The test system of assay [5] is Rattus norvegicus. Put plainly: Ability to lower blood sugar level at the dose of 10 mg/kg in fasted rats, by using glucose tolerance test(GTT); NA=Inactive. Also noted: dose 10 mg/kg. The assay is classed as functional, organism-based. A digest of the protocol: as §1
Assay [6] concerns Rattus norvegicus. Put plainly: Ability to lower blood sugar level at the dose of 5 mg/kg in fasted rats, by using glucose tolerance test(GTT). The assay is classed as functional. The method, boiled down: as §1
For assay [7], the system named is Rattus norvegicus. Put plainly: Ability to lower blood sugar level at the dose of 2.5 mg/kg in fasted rats, by using glucose tolerance test(GTT). The assay is classed as functional. The method, boiled down:
as §1

The subject of assay [8] is Rattus norvegicus. The experiment in a line: Ability to lower blood sugar level at the dose of 100 mg/kg in fasted rats, by using glucose tolerance test(GTT); NA=Inactive. The assay is classed as functional, organism-based. Details: dose 100 mg/kg. The method, boiled down:
as §1

Each structure is given as a SMILES string. Active and inactive are the calls of the source. The rule behind the calls is not given here.

We go through 78 molecules from ChEMBL document CHEMBL1123180, “Improved glucose tolerance in rats treated with oxazolidinediones” (1986).

In assay [1], `O=C1NC(=O)C(c2ccccc2Cl)O1` (stereo not drawn) yielded a Blood sugar lowering of 11%.

In assay [2], `Cc1ccc(F)cc1C1OC(=O)NC1=O` (stereo not drawn) showed a Blood sugar lowering of 19%.

As to `O=C1NC(=O)C(c2ccc(F)cc2)O1` (stereo not drawn), the Blood sugar lowering in assay [3] worked out at 21%.

`COc1ccc(C(N)=O)cc1C1OC(=O)NC1=O` (stereo not drawn): in assay [4], the Blood sugar lowering result was “inactive”.

Consider `COc1cccc(N)c1C1OC(=O)NC1=O` (stereo not drawn), for which the Blood sugar lowering result in assay [4] is “inactive”.

As to `COc1ccc(OC)c(C2OC(=O)NC2=O)c1` (stereo not drawn), the Blood sugar lowering result in assay [5] was “inactive”.

`CCc1ccc(OC)c(C2OC(=O)NC2=O)c1` (stereo not drawn) showed a Blood sugar lowering in assay [2] of 10%.

Take `COc1ccc(C(=O)O)cc1C1OC(=O)NC1=O` (stereo not drawn): the Blood sugar lowering entry in assay [4] is “inactive”.

With `CCOc1ccc(Cl)cc1C1OC(=O)NC1=O` (stereo not drawn), the Blood sugar lowering in assay [6] was 11%.

Turning to `Cc1ccc(C2OC(=O)NC2=O)cc1` (stereo not drawn), the Blood sugar lowering in assay [3] was 10%.

Turning to `O=C(Nc1ccccc1C1OC(=O)NC1=O)NC1CCCCC1` (stereo not drawn), the Blood sugar lowering result in assay [4] is “inactive”.

Take `COc1c(Cl)cc(F)cc1C1OC(=O)NC1=O` (stereo not drawn): the Blood sugar lowering in assay [1] was 15%.

In turn, `Cc1ccccc1C1OC(=O)NC1=O` (stereo not drawn) showed a Blood sugar lowering in assay [1] of 14%.

`O=C1NC(=O)C(c2ccc3c(c2)OCO3)O1` (stereo not drawn) had a Blood sugar lowering in assay [3] of 18%.

`COc1ccc(Cl)cc1C1OC(=O)NC1=O` (single isomer, unassigned; (-)) registered a Blood sugar lowering in assay [7] (2.5 mg/kg) of 26%.

Molecule `CCSc1cccc(F)c1C1OC(=O)NC1=O` (stereo not drawn) returned a Blood sugar lowering in assay [2] of 17%.

Consider `CNC(=O)Nc1ccccc1C1OC(=O)NC1=O` (stereo not drawn), for which the Blood sugar lowering result in assay [8] is “inactive”.

In the case of `O=C1NC(=O)C(c2ccccc2NS(=O)(=O)c2ccccc2)O1` (stereo not drawn), the Blood sugar lowering entry in assay [4] was “inactive”.

With `COc1cc(C2OC(=O)NC2=O)c(C)cc1F` (stereo not drawn), in assay [5], the Blood sugar lowering entry was “inactive”.

For the molecule `Nc1ccc(C2OC(=O)NC2=O)cc1` (stereo not drawn), the Blood sugar lowering entry in assay [8] was “inactive”.

For the molecule `O=C1NC(=O)C(c2c(Cl)cccc2OCC2CC2)O1` (stereo not drawn), the Blood sugar lowering entry in assay [5] was “inactive”.

Turning to `COc1cccc(C(F)(F)F)c1C1OC(=O)NC1=O` (stereo not drawn), the Blood sugar lowering entry in assay [4] is “inactive”.

For the molecule `CSc1cccc(F)c1C1OC(=O)NC1=O` (stereo not drawn), in assay [2], the Blood sugar lowering is 18%.

In assay [6], `COc1ccccc1C1OC(=O)NC1=O` (stereo not drawn) yielded a Blood sugar lowering of 14%.

`COc1ccc(S(=O)(=O)NC(=O)NC2CCCCC2)cc1C1OC(=O)NC1=O` (stereo not drawn): the Blood sugar lowering entry in assay [4] is “inactive”.

`COc1cccc(C)c1C1OC(=O)NC1=O` (stereo not drawn) showed a Blood sugar lowering in assay [1] of 10%.

As to `COc1ccc(C(C)C)cc1C1OC(=O)NC1=O` (stereo not drawn), the Blood sugar lowering entry in assay [5] is “inactive”.

In assay [2], `COc1ccc(C2OC(=O)NC2=O)c(OC)c1` (stereo not drawn) displayed a Blood sugar lowering of 10%.

In assay [2], `CSc1cccc(Cl)c1C1OC(=O)NC1=O` (stereo not drawn) had a Blood sugar lowering of 21%.

As to `O=C1NC(=O)C(c2ccc(F)cc2C(F)(F)F)O1` (stereo not drawn), the Blood sugar lowering entry in assay [5] was “inactive”.

In the case of `COc1ccc(S(=O)(=O)N(C)C)cc1C1OC(=O)NC1=O` (stereo not drawn), the Blood sugar lowering entry in assay [5] is “inactive”.

With `O=C1NC(=O)C(c2c(Cl)cccc2[N+](=O)[O-])O1` (stereo not drawn), in assay [4], the Blood sugar lowering entry is “inactive”.

`COc1ccc(C#N)cc1C1OC(=O)NC1=O` (stereo not drawn) gave a Blood sugar lowering in assay [2] of 19%.

`COc1cccc(NC(C)=O)c1C1OC(=O)NC1=O` (stereo not drawn): the Blood sugar lowering result in assay [4] is “inactive”.

In the case of `COc1cc(C)c(Cl)cc1C1OC(=O)NC1=O` (stereo not drawn), the Blood sugar lowering entry in assay [5] is “inactive”.

For the molecule `CS(=O)(=O)Nc1ccccc1C1OC(=O)NC1=O` (stereo not drawn), the Blood sugar lowering entry in assay [4] is “inactive”.

In turn, `O=C1NC(=O)C(c2ccccc2OCc2ccccc2)O1` (stereo not drawn) gave a Blood sugar lowering in assay [3] of 11%.

Turning to `COc1ccc(Br)cc1C1OC(=O)NC1=O` (stereo not drawn), the Blood sugar lowering in assay [6] stood at 22%.

`O=C1NC(=O)C(c2cccc(Cl)c2)O1` (stereo not drawn) displayed a Blood sugar lowering in assay [3] of 26%.

Consider `CCOc1ccc(C2OC(=O)NC2=O)cc1` (stereo not drawn), for which the Blood sugar lowering in assay [3] came out at 18%.

Regarding `COc1cccc(C2OC(=O)NC2=O)c1` (stereo not drawn), in assay [5], the Blood sugar lowering entry was “inactive”.

`O=C1NC(=O)C(c2ccc(OCc3ccccc3)cc2)O1` (stereo not drawn) had a Blood sugar lowering in assay [3] of 20%.

In the case of `O=C1NC(=O)C(c2cccc(C(F)(F)F)c2)O1` (stereo not drawn), in assay [1], the Blood sugar lowering is on record as 17%.

As for `O=C1NC(=O)C(Cc2ccccc2)O1` (stereo not drawn), the Blood sugar lowering in assay [2] was found to be 9%.

`CN1C(=O)OC(c2ccccc2)C1=O` (stereo not drawn): in assay [8], the Blood sugar lowering entry is “inactive”.

Consider `Cc1cccc(C)c1C1OC(=O)NC1=O` (stereo not drawn), for which the Blood sugar lowering in assay [1] is recorded as 13%.

For `O=C1NC(=O)C(c2c(Cl)cccc2Cl)O1` (stereo not drawn), in assay [2], the Blood sugar lowering worked out at 21%.

In assay [7] (2.5 mg/kg), `COc1ccc(Cl)cc1C1OC(=O)NC1=O` (single isomer, unassigned; (+)) gave a Blood sugar lowering of 12%.

In the case of `O=C1NC(=O)C(c2ccccc2C(F)(F)F)O1` (stereo not drawn), in assay [1], the Blood sugar lowering was 11%.

As to `C=CCOc1cccc(Cl)c1C1OC(=O)NC1=O` (stereo not drawn), the Blood sugar lowering in assay [7] came to 17%.

With `CCC1(c2ccccc2)OC(=O)NC1=O` (stereo not drawn), the Blood sugar lowering entry in assay [8] was “inactive”.

The molecule `COc1c(F)cc(C)cc1C1OC(=O)NC1=O` (stereo not drawn) returned a Blood sugar lowering in assay [1] of 17%.

Take `O=C1NC(=O)C(c2ccccc2[N+](=O)[O-])O1` (stereo not drawn): the Blood sugar lowering in assay [2] was 11%.

Take `CC(C)Oc1cccc(F)c1C1OC(=O)NC1=O` (stereo not drawn): the Blood sugar lowering in assay [2] was 15%.

`CCOc1ccccc1C1OC(=O)NC1=O` (stereo not drawn) gave a Blood sugar lowering in assay [6] of 15%.

`COc1cc(C2OC(=O)NC2=O)c(Cl)cc1C` (stereo not drawn): in assay [5], the Blood sugar lowering entry is “inactive”.

Take `O=C1NC(=O)C(c2ccccc2OCCn2ccnc2)O1` (stereo not drawn): the Blood sugar lowering result in assay [4] was “inactive”.

As for `COc1ccc(-c2ccccc2)cc1C1OC(=O)NC1=O` (stereo not drawn), the Blood sugar lowering entry in assay [4] is “inactive”.

On to `COc1cccc(OC)c1C1OC(=O)NC1=O` (stereo not drawn), for which the Blood sugar lowering in assay [1] came to 12%.

As to `COc1ncccc1C(=O)NCCc1ccc(C2OC(=O)NC2=O)cc1` (stereo not drawn), the Blood sugar lowering in assay [3] turned out to be 26%.

As to `CCOc1ccc(F)cc1C1OC(=O)NC1=O` (stereo not drawn), the Blood sugar lowering in assay [6] was 9%.

As for `O=C1NC(=O)C(c2c(F)cccc2C(F)(F)F)O1` (stereo not drawn), the Blood sugar lowering entry in assay [4] was “inactive”.

The molecule `COc1ccc(Cl)c(C)c1C1OC(=O)NC1=O` (stereo not drawn) came in with a Blood sugar lowering in assay [1] of 12%.

Turning to `CCOc1cccc(F)c1C1OC(=O)NC1=O` (stereo not drawn), the Blood sugar lowering in assay [6] stood at 9%.

`O=C1NC(=O)C(c2cccc(F)c2)O1` (stereo not drawn): the Blood sugar lowering in assay [1] was determined as 10%.

`COc1c(C)cc(Cl)cc1C1OC(=O)NC1=O` (stereo not drawn) displayed a Blood sugar lowering in assay [1] of 17%.

Regarding `O=C1NC(=O)C(c2c(F)cccc2F)O1` (stereo not drawn), the Blood sugar lowering in assay [2] amounted to 25%.

On to `O=C1NC(=O)C(c2c(F)cccc2Cl)O1` (stereo not drawn), for which the Blood sugar lowering in assay [1] turned out to be 12%.

On to `O=C1NC(=O)C(c2ccccc2F)O1` (stereo not drawn), for which, in assay [6], the Blood sugar lowering amounted to 10%.

As for `COc1ccc(N)cc1C1OC(=O)NC1=O` (stereo not drawn), in assay [4], the Blood sugar lowering entry was “inactive”.

As to `O=C1NC(=O)C(c2c(Cl)cccc2OCc2ccccc2)O1` (stereo not drawn), in assay [4], the Blood sugar lowering result was “inactive”.

In turn, `Cl.Nc1ccccc1C1OC(=O)NC1=O` (stereo not drawn) gave a Blood sugar lowering in assay [2] of 15%.

`O=C1NC(=O)C(c2ccccc2)N1` (stereo not drawn): in assay [8], the Blood sugar lowering result is “inactive”.

As for `O=C1NC(=O)C(c2cccc(Oc3ccccc3)c2)O1` (stereo not drawn), the Blood sugar lowering in assay [3] was 12%.

With `COc1ccc(CCn2ccnc2)cc1C1OC(=O)NC1=O` (stereo not drawn), in assay [4], the Blood sugar lowering result was “inactive”.

For `CC(=O)Nc1ccccc1C1OC(=O)NC1=O` (stereo not drawn), the Blood sugar lowering in assay [6] is listed as 14%.

As to `O=C1NC(=O)C(c2c(Cl)cccc2-n2cccc2)O1` (stereo not drawn), the Blood sugar lowering result in assay [5] is “inactive”.

Regarding `COc1ccc(C2OC(=O)NC2=O)cc1` (stereo not drawn), the Blood sugar lowering in assay [3] stood at 19%.
